# Assays:
# Format in all cases: functional
# SNB-75 = experiment: Cytotoxicity against human SNB75 cells after 48 hrs by SRB assay; conditions: SNB-75, 48 h
# In short: (§1)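 NCI 60-cell screen. Cells grew 24 h (37 °C, 5% CO2) before compound was added. Compounds were in DMSO and diluted in medium with gentamicin, then tested at five levels (100, 10, 1.0, 0.1, 0.01 µM) with 48 h continuous exposure. Adherent cells were fixed with TCA (10% final) and stained with 0.4% SRB, absorbance read at 515 nm. A time-zero plate was included. LC50 is the concentration giving 50% loss of protein relative to time zero.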
# SK-MEL-28 = experiment: Cytotoxicity against human SK-MEL-28 cells after 48 hrs by SRB assay; conditions: SK-MEL-28, 48 h
# In short: (§2)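 NCI 60-cell-line screen. Cells preincubated 24 h at 37 °C, 5% CO2; time-zero plates TCA-fixed. Compounds dissolved in DMSO and tested at five concentrations (100, 10, 1.0, 0.1, 0.01 µM) for 48 h continuous exposure. Adherent cells fixed with cold TCA (10% final), then SRB stained; absorbance at 515 nm. GI50, TGI and LC50 calculated from growth relative to time-zero and untreated controls.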
# HL-60(TB) = experiment: Cytotoxicity against human HL-60(TB) cells after 48 hrs by SRB assay; conditions: HL-60, 48 h; in short: as §2
# SNB-19 = experiment: Cytotoxicity against human SNB19 cells after 48 hrs by SRB assay; conditions: SNB-19, 48 h; in short: as §1
# HOP-92 = experiment: Cytotoxicity against human HOP92 cells after 48 hrs by SRB assay; conditions: HOP-92, 48 h; in short: as §2
# Hs-578T = experiment: Cytotoxicity against human Hs578T cells after 48 hrs by SRB assay; in short: as §2
# 786-0 = experiment: Cytotoxicity against human 786-0 cells after 48 hrs by SRB assay; conditions: 786-0, 48 h; in short: as §2
# OVCAR-5 = experiment: Cytotoxicity against human OVCAR5 cells after 48 hrs by SRB assay; conditions: OVCAR-5, 48 h; in short: as §2
# MDA-MB-231 = experiment: Cytotoxicity against human MDA-MB-231 cells after 48 hrs by SRB assay; conditions: MDA-MB-231, 48 h; in short: as §2
# UACC-257 = experiment: Cytotoxicity against human UACC257 cells after 48 hrs by SRB assay; conditions: UACC-257, 48 h; in short: as §1
# MCF7 = experiment: Cytotoxicity against human MCF7 cells after 48 hrs by SRB assay; conditions: MCF7, 48 h; in short: as §2
# ACHN = experiment: Cytotoxicity against human ACHN cells after 48 hrs by SRB assay; in short: as §2
# OVCAR-4 = experiment: Cytotoxicity against human OVCAR4 cells after 48 hrs by SRB assay; conditions: OVCAR-4, 48 h; in short: as §2
# HOP-62 = experiment: Cytotoxicity against human HOP62 cells after 48 hrs by SRB assay; conditions: HOP-62, 48 h; in short: as §2
# K562 = experiment: Cytotoxicity against human K562 cells after 48 hrs by SRB assay; conditions: K562, 48 h; in short: as §2
# OVCAR-3 = experiment: Cytotoxicity against human OVCAR3 cells after 48 hrs by SRB assay; conditions: OVCAR-3, 48 h; in short: as §2
# SW-620 = experiment: Cytotoxicity against human SW620 cells after 48 hrs by SRB assay; conditions: SW-620, 48 h; in short: as §1
# NCI-H23 = experiment: Cytotoxicity against human NCI-H23 cells after 48 hrs by SRB assay; conditions: NCI-H23, 48 h; in short: as §2
# DU-145 = experiment: Cytotoxicity against human DU145 cells after 48 hrs by SRB assay; conditions: DU-145, 48 h; in short: as §2
# A498 = experiment: Cytotoxicity against human A498 cells after 48 hrs by SRB assay; conditions: A498, 48 h; in short: as §2
# [1] = Cytotoxicity against human EKVX cells after 48 hrs by SRB assay; in short: as §2
# UO-31 = experiment: Cytotoxicity against human UO31 cells after 48 hrs by SRB assay; conditions: UO-31, 48 h; in short: as §1
# MOLT-4 = experiment: Cytotoxicity against human MOLT4 cells after 48 hrs by SRB assay; conditions: MOLT-4, 48 h; in short: as §2
# CCRF-CEM = experiment: Cytotoxicity against human CCRF-CEM cells after 48 hrs by SRB assay; in short: as §2
# [2] = read-out: LC50 (the source's name)
compound,measurement,setting,value
O=CN1N=C(c2cccc(Nc3ccnc4cc(Cl)ccc34)c2)CC1c1ccc(Cl)cc1 (configuration not stated),GI50,SNB-75,1.58 µM
same,LC50 (50% net cell kill),SNB-75,> 100 µM
same,GI50,SK-MEL-28,5.63 µM
same,CC50,SK-MEL-28; [2],> 100 µM
same,GI50,HL-60(TB),1.1 µM
same,CC50,HL-60(TB); [2],40.2 µM
same,GI50,SNB-19,3.48 µM
same,LC50,SNB-19,> 100 µM
same,GI50,HOP-92,0.65 µM
same,LC50 (concentration killing 50% of cells),HOP-92,> 100 µM
same,GI50,Hs-578T,1.97 µM
same,LC50 (50% net cell kill),Hs-578T,> 100 µM
same,GI50,786-0,4.73 µM
same,LC50,786-0,> 100 µM
same,GI50,OVCAR-5,> 100 µM
same,LC50,OVCAR-5,> 100 µM
same,GI50,MDA-MB-231,2.12 µM
same,LC50 (concentration killing 50% of cells present at time zero),MDA-MB-231,> 100 µM
same,LC50,UACC-257,> 100 µM
same,GI50,MCF7,0.81 µM
same,CC50,MCF7; [2],> 100 µM
same,GI50,ACHN,5.18 µM
same,CC50,ACHN; [2],> 100 µM
same,GI50,OVCAR-4,4.13 µM
same,LC50,OVCAR-4,> 100 µM
same,GI50,HOP-62,1.91 µM
same,LC50 (50% lethal concentration),HOP-62,> 100 µM
same,GI50,K562,0.41 µM
same,LC50 (concentration killing 50% of cells),K562,> 100 µM
same,GI50,OVCAR-3,1.2 µM
same,LC50,OVCAR-3,> 100 µM
same,GI50,SW-620,0.56 µM
same,LC50,SW-620,> 100 µM
same,GI50,NCI-H23,2.48 µM
same,CC50,NCI-H23; [2],> 100 µM
same,GI50,DU-145,4.17 µM
same,LC50 (concentration killing 50% of cells),DU-145,> 100 µM
same,GI50,A498,0.83 µM
same,CC50,A498; [2],> 100 µM
same,GI50,[1],> 100 µM
same,LC50,[1],> 100 µM
same,GI50,UO-31,0.88 µM
same,LC50,UO-31,> 100 µM
same,GI50,MOLT-4,1.92 µM
same,LC50,MOLT-4,> 100 µM
same,GI50,CCRF-CEM,2.34 µM
same,LC50 (concentration killing 50% of cells relative to time zero),CCRF-CEM,> 100 µM
